The results in this text go back to ChEMBL document CHEMBL3621051, “Design and synthesis of 4-benzyl-1-(2H)-phthalazinone derivatives as novel androgen receptor antagonists” (Eur J Med Chem, 2015).

The source made the active and inactive calls. The calls are words filed in the database; no cut-off is given here.

A word on the IC50: it is the concentration that gives 50% inhibition.

Assay [1] deals with T1, Androgen receptor (Homo sapiens) (UniProt P10275).
T1 sequence (whole entry): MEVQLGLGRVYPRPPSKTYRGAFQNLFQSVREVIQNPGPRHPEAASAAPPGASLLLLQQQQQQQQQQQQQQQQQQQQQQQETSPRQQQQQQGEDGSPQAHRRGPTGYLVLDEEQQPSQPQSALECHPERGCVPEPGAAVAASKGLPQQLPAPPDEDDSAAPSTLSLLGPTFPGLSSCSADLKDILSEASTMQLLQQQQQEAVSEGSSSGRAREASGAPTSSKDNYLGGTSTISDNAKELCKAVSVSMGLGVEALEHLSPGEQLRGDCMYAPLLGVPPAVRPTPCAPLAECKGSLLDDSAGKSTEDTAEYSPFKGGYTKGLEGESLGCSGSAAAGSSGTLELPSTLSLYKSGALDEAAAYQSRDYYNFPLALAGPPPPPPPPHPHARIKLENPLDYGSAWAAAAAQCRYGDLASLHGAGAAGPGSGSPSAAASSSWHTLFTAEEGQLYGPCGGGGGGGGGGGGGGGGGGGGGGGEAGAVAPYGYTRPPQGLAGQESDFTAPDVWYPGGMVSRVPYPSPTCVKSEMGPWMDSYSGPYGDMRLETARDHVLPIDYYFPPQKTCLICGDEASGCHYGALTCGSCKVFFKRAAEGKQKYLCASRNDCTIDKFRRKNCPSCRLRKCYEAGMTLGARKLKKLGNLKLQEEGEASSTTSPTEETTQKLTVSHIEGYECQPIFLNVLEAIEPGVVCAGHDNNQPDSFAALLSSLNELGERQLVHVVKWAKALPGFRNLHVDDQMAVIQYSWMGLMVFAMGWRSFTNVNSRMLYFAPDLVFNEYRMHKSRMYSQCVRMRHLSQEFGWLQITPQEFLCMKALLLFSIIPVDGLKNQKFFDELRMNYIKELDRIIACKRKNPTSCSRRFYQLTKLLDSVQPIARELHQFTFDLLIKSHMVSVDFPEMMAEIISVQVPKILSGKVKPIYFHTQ
The assay can be described thus: Agonist activity at wild type AR expressed in […] SC cells assessed as effect on cell proliferation by WST-8 assay. In kind it is cell-based. (In general: Tetrazolium dyes change colour on reduction, which living cells bring about.)

For the next assay, the system named is PC-3. As to the kind of experiment: Cytotoxicity against androgen-independent human PC3 cells assessed as inhibition of cell proliferation after 3 days by WST-8 assay. In kind it is functional, cell-based.
For another assay, the target named is T2, Androgen receptor (Homo sapiens, UniProt P10275).
T2 sequence (P10275 whole entry): T1 sequence (whole entry)
As to the kind of experiment: Displacement of [3H]-DHT from human GST fused AR-LBD (627 to 919 amino acids) transfected in Escherichia coli HB 101 after 15 hrs by liquid scintillation counting assay. The essentials: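 Crude sonicated lysate in TEGDM was diluted to 0.3-0.5 mg/mL protein. Incubation was in the dark at 4°C for 15 h with 4 nM [3H]-DHT and 1 µM triamcinolone acetonide (final). Free ligand was removed with dextran/γ-globulin-coated charcoal, and the supernatant counted by liquid scintillation; ≥duplicate.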
A general note: In a radioligand displacement assay an active substance lowers the binding of a labelled ligand.

As for `Nc1ccc(Cc2n[nH]c(=O)c3ccccc23)cc1`, the outcome in assay [1] was inactive.

For the compound `O=c1[nH]nc(Cc2ccccc2C(F)(F)F)c2ccccc12`, the outcome in assay [1] was inactive.

On to `Nc1ccccc1Cc1n[nH]c(=O)c2ccccc12`, for which, in the assay on PC-3, the inhibition entry is “inactive”. Further, the IC50 on Androgen receptor is 45.2 µM. Besides, the result in assay [1] was inactive. For the compound `O=c1[nH]nc(Cc2c(Cl)ccc(Cl)c2Cl)c2ccccc12`, in the assay with PC-3, the inhibition result was “inactive”. This compound displayed an IC50 at Androgen receptor of 56.7 µM. Also, in assay [1], the result was inactive. On to `CCNc1ccccc1Cc1n[nH]c(=O)c2ccccc12`, for which the result in assay [1] was inactive.

Consider `Oc1nnc(Cc2ccccc2Cl)c2ccccc12`, for which, in the assay with PC-3, the inhibition result was “inactive”. Moreover, the 50% inhibitory concentration (IC50) on Androgen receptor was found to be 85.4 µM. For the same compound, the outcome in assay [1] was inactive. Regarding `CCN(CC)c1ccc(Cc2n[nH]c(=O)c3ccccc23)cc1`, in assay [1], the result was inactive. On the same count and under the same terms, in the case of `CC(=O)Nc1ccccc1Cc1n[nH]c(=O)c2ccccc12` it was “inactive”; in that of `CCN(CC)c1ccccc1Cc1n[nH]c(=O)c2ccccc12`, “inactive”.

`Cc1cccc(C)c1Cc1n[nH]c(=O)c2ccccc12`: the inhibition result in the assay with PC-3 is “inactive”. At Androgen receptor, this compound came in with a half-inhibitory concentration (IC50) of 84.3 µM. Also, the outcome in assay [1] was inactive.

As for `O=c1[nH]nc(Cc2c(F)cccc2F)c2ccccc12`, in assay [1], the outcome was inactive. As to `O=c1[nH]nc(Cc2c(Cl)cccc2Cl)c2ccccc12`, in the assay on PC-3, the inhibition entry was “inactive”. Besides, at Androgen receptor, the IC50 is 10.9 µM. The result in assay [1] was inactive. As for `O=c1[nH]nc(Cc2ccccc2)c2ccccc12`, in assay [1], the outcome was inactive.

As for `CS(=O)(=O)Nc1ccc(Cc2n[nH]c(=O)c3ccccc23)cc1`, the outcome in assay [1] was inactive. For the compound `Cc1ccccc1Cc1n[nH]c(=O)c2ccccc12`, in assay [1], the outcome was inactive. The same measure, in the same setting: in the case of `O=C(Nc1ccccc1Cc1n[nH]c(=O)c2ccccc12)C(F)(F)F` it was “inactive”; in that of `O=[N+]([O-])c1ccc(Cc2nnc(O)c3ccccc23)cc1`, “inactive”; in that of `O=C(O)c1ccccc1Cc1n[nH]c(=O)c2ccccc12`, “inactive”. On the same count and under the same terms, under `O=C(Nc1ccc(Cc2n[nH]c(=O)c3ccccc23)cc1)C(F)(F)F` stands “inactive”. In the case of `O=c1[nH]nc(Cc2ccccc2[N+](=O)[O-])c2ccccc12`, the inhibition entry in the assay with PC-3 is “inactive”. This compound registered an IC50 at Androgen receptor of over 100 µM. In assay [1], the result was inactive.

As for `O=c1[nH]nc(Cc2ccccc2F)c2ccccc12`, the outcome in assay [1] was inactive. The same measure, in the same setting: under `CC(C)(O)C(=O)Nc1ccc([N+](=O)[O-])c(C(F)(F)F)c1` stands “inactive”.

In the case of `CN(C)c1ccccc1Cc1n[nH]c(=O)c2ccccc12`, the result in assay [1] was inactive. For the compound `CNc1ccccc1Cc1n[nH]c(=O)c2ccccc12`, the result in assay [1] was inactive.

For `CCNc1ccc(Cc2n[nH]c(=O)c3ccccc23)cc1`, in assay [1], the result was inactive.

Consider `CN(C)c1ccc(Cc2n[nH]c(=O)c3ccccc23)cc1`, for which the result in assay [1] was inactive.

With `CS(=O)(=O)Nc1ccccc1Cc1n[nH]c(=O)c2ccccc12`, the outcome in assay [1] was inactive. Regarding `COc1ccccc1Cc1n[nH]c(=O)c2ccccc12`, the result in assay [1] was inactive.

On to `CC(=O)Nc1ccc(Cc2n[nH]c(=O)c3ccccc23)cc1`, for which the result in assay [1] was inactive.

Take `CNc1ccc(Cc2n[nH]c(=O)c3ccccc23)cc1`: the result in assay [1] was inactive.
